Assay results taken from ChEMBL document CHEMBL1126849, “Synthesis of A-ring fluorinated derivatives of (17 alpha,20E/Z)-[125I]iodovinylestradiols: effect on receptor binding and receptor-mediated target tissue uptake” (J Med Chem, 1993).

Legend:
[1] = tested on: Rattus norvegicus; assay: Biodistribution in blood of immature female rat after 12 hour administration of 3 micro Ci (111 kBq) in the absence of 60 microg estradiol; type: ADME, organism-based; settings: in vivo
Summary of the method: (§1)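 Immature female Long Evans rats (21–24 days, 45–70 g), unanesthetized in retention cages, given 3 µCi (111 kBq) 125I-labeled steroid i.v. via lateral tail vein. Vehicle was ethanol diluted in saline containing 1% Tween-80, giving 9% ethanol final. The blocking group received 60 µg unlabeled estradiol co-injected. Rats were killed under ether by axillary bleeding, and tissues were KCl-washed and gamma-counted. Data are %ID/g, mean ± SE, n=3–5.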

[2] = tested on: Rattus norvegicus; assay: Biodistribution in kidney of immature female rat after 1 hr administration of 3 micro Ci (111 kBq) in the presence of (+E2); type: ADME, organism-based; settings: in vivo; summary of the method: as §1
[3] = tested on: Rattus norvegicus; assay: Biodistribution in lungs of immature female rat after 12 hour administration of 3 micro Ci (111 kBq) in the absence of 60 microg estradiol; type: ADME, organism-based, Lung; settings: in vivo
Summary of the method: (§2)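 Immature female Long Evans rats (21–24 days, 45–70 g), three to five per group, given 125I-labeled steroid (3 μCi, 111 kBq) by lateral tail vein without anesthesia. Vehicle: ethanol diluted in saline with 1% Tween-80, final ethanol 9%, 0.22 μm filtered. +E2 groups received 60 μg unlabeled estradiol co-injected. Killed under ether at set times; tissues KCl-washed, blotted, weighed, gamma counted; %ID/g, mean with SE.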

[4] = tested on: Rattus norvegicus; assay: Biodistribution in blood of immature female rat after 3 hour administration of 3 micro Ci (111 kBq) in the absence of 60 microg estradiol; type: ADME, organism-based; settings: in vivo; summary of the method: as §1
[5] = tested on: Rattus norvegicus; assay: Biodistribution in muscle of immature female rat after 1 hr administration of 3 micro Ci (111 kBq) in the presence of (+E2); type: ADME, organism-based, Muscle tissue; settings: in vivo; summary of the method: as §2
[6] = tested on: Rattus norvegicus; assay: Biodistribution in uterus / blood of immature female rat after 3 hour administration of 3 micro Ci (111 kBq) in the absence of 60 microg estradiol; type: ADME, organism-based; settings: in vivo
Summary of the method: (§3)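 Same in vivo procedure: immature female Long Evans rats (21–24 days), three to five per group, 3 μCi (111 kBq) tracer i.v. via tail vein in 9% ethanol/saline/1% Tween-80, ± 60 μg estradiol co-injected at 1 h. Uterus %ID/g (gamma counting) divided by blood, or by nontarget organ (muscle, spleen, lungs), %ID/g to give ratios.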

[7] = tested on: Rattus norvegicus; assay: Biodistribution in uterus of immature female rat after 5 hour administration of 3 micro Ci (111 kBq) in the absence of 60 microg estradiol; type: ADME, organism-based; settings: in vivo
Summary of the method: (§4)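 Immature female Long Evans rats (21–24 days, 45–70 g), 3–5 per group, unanesthetized in retention cages, given 3 μCi (111 kBq) 125I-labeled steroid by lateral tail vein. Vehicle: ethanol diluted with saline containing 1% Tween-80, final ethanol 9%. +E2 group co-injected 60 μg unlabeled estradiol (1 h only). Killed under ether; tissues KCl-washed, weighed, gamma-counted. Output: %ID/g (mean, SE) and uterus to blood or nontarget (muscle, spleen, lungs) ratios.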

[8] = tested on: Rattus norvegicus; assay: Biodistribution in muscle of immature female rat after 1 hr administration of 3 micro Ci (111 kBq) in the absence of 60 microg estradiol; type: ADME, organism-based, Muscle tissue; settings: in vivo; summary of the method: as §2
[9] = tested on: Rattus norvegicus; assay: Biodistribution in spleen of immature female rat after 1 hr administration of 3 micro Ci (111 kBq) in the absence of 60 microg estradiol; type: ADME, organism-based; settings: in vivo; summary of the method: as §2
[10] = tested on: Rattus norvegicus; assay: Biodistribution in kidney of immature female rat after 12 hour administration of 3 micro Ci (111 kBq) in the absence of 60 microg estradiol; type: ADME, organism-based; settings: in vivo; summary of the method: as §1
[11] = tested on: Rattus norvegicus; assay: Biodistribution in lungs of immature female rat after 1 hr administration of 3 micro Ci (111 kBq) in the presence of (+E2); type: ADME, organism-based, Lung; settings: in vivo; summary of the method: as §1
[12] = tested on: Rattus norvegicus; assay: Biodistribution in muscle of immature female rat after 12 hour administration of 3 micro Ci (111 kBq) in the absence of 60 microg estradiol; type: ADME, organism-based, Muscle tissue; settings: in vivo; summary of the method: as §2
[13] = tested on: Rattus norvegicus; assay: Biodistribution in thyroid of immature female rat after 1 hr administration of 3 micro Ci (111 kBq) in the absence of 60 microg estradiol; type: ADME, organism-based, Thyroid gland; settings: in vivo; summary of the method: as §2
[14] = tested on: Rattus norvegicus; assay: Biodistribution in kidney of immature female rat after 3 hour administration of 3 micro Ci (111 kBq) in the absence of 60 microg estradiol; type: ADME, organism-based; settings: in vivo; summary of the method: as §1
[15] = tested on: Rattus norvegicus; assay: Biodistribution in uterus / blood of immature female rat after 1 hr administration of 3 micro Ci (111 kBq) in the absence of 60 microg estradiol; type: ADME, organism-based; settings: in vivo; summary of the method: as §3
[16] = tested on: Rattus norvegicus; assay: Biodistribution in thyroid of immature female rat after 1 hr administration of 3 micro Ci (111 kBq) in the presence of (+E2); type: ADME, organism-based, Thyroid gland; settings: in vivo; summary of the method: as §2
[17] = tested on: Rattus norvegicus; assay: Biodistribution in lungs of immature female rat after 1 hr administration of 3 micro Ci (111 kBq) in the absence of 60 microg estradiol; type: ADME, organism-based, Lung; settings: in vivo; summary of the method: as §1
[18] = tested on: Rattus norvegicus; assay: Biodistribution in liver of immature female rat after 3 hour administration of 3 micro Ci (111 kBq) in the absence of 60 microg estradiol; type: ADME, organism-based; settings: in vivo; summary of the method: as §1
[19] = tested on: Rattus norvegicus; assay: Biodistribution in fat of immature female rat after 5 hour administration of 3 micro Ci (111 kBq) in the absence of 60 microg estradiol; type: ADME, organism-based, Adipose tissue; settings: in vivo; summary of the method: as §1
[20] = tested on: Rattus norvegicus; assay: Biodistribution in uterus / spleen, muscle, lungs of immature female rat after 1 hr administration of 3 micro Ci (111 kBq) in the absence of 60 microg estradiol; type: ADME, organism-based; settings: in vivo; summary of the method: as §3
[21] = tested on: Rattus norvegicus; assay: Biodistribution in fat of immature female rat after 3 hour administration of 3 micro Ci (111 kBq) in the absence of 60 microg estradiol; type: ADME, organism-based, Adipose tissue; settings: in vivo; summary of the method: as §1
[22] = tested on: Rattus norvegicus; assay: Biodistribution in uterus / blood of immature female rat after 5 hour administration of 3 micro Ci (111 kBq) in the absence of 60 microg estradiol; type: ADME, organism-based; settings: in vivo; summary of the method: as §3
[23] = tested on: Rattus norvegicus; assay: Biodistribution in liver of immature female rat after 1 hr administration of 3 micro Ci (111 kBq) in the absence of 60 microg estradiol; type: ADME, organism-based; settings: in vivo; summary of the method: as §1
[24] = target: Estrogen receptor (Mus musculus) (UniProt O08537+P19785); assay: Relative binding affinity (RBA) against murine cytoplasmic estrogen receptor incubated at 0-4 degree Celsius for 18 hours; type: protein assay
Summary of the method: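 Competitive binding on murine uterine cytoplasmic extract with 20 nM [3H]estradiol and competitor steroids at 2 nM–20 μM, incubated 18 h at 0–4 °C. RBA = 100 × ratio of […] concentration giving 50% competition for specific binding. Mean of three experiments with SD.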

[25] = tested on: Rattus norvegicus; assay: Biodistribution in uterus of immature female rat after 3 hour administration of 3 micro Ci (111 kBq) in the absence of 60 microg estradiol; type: ADME, organism-based; settings: in vivo; summary of the method: as §4
[26] = tested on: Rattus norvegicus; assay: Biodistribution in lungs of immature female rat after 3 hour administration of 3 micro Ci (111 kBq) in the absence of 60 microg estradiol; type: ADME, organism-based, Lung; settings: in vivo; summary of the method: as §2
[27] = tested on: Rattus norvegicus; assay: Biodistribution in uterus of immature female rat after 1 hr administration of 3 micro Ci (111 kBq) in the absence of 60 microg estradiol; type: ADME, organism-based; settings: in vivo; summary of the method: as §4
[28] = tested on: Rattus norvegicus; assay: Biodistribution in muscle of immature female rat after 3 hour administration of 3 micro Ci (111 kBq) in the absence of 60 microg estradiol; type: ADME, organism-based, Muscle tissue; settings: in vivo; summary of the method: as §2
[29] = tested on: Rattus norvegicus; assay: Biodistribution in fat of immature female rat after 1 hr administration of 3 micro Ci (111 kBq) in the absence of 60 microg estradiol; type: ADME, organism-based, Adipose tissue; settings: in vivo; summary of the method: as §1
[30] = tested on: Rattus norvegicus; assay: Biodistribution in blood of immature female rat after 1 hr administration of 3 micro Ci (111 kBq) in the absence of 60 microg estradiol; type: ADME, organism-based; settings: in vivo; summary of the method: as §1

Sequence of Estrogen receptor (Mus musculus) (O08537 whole entry, looked up): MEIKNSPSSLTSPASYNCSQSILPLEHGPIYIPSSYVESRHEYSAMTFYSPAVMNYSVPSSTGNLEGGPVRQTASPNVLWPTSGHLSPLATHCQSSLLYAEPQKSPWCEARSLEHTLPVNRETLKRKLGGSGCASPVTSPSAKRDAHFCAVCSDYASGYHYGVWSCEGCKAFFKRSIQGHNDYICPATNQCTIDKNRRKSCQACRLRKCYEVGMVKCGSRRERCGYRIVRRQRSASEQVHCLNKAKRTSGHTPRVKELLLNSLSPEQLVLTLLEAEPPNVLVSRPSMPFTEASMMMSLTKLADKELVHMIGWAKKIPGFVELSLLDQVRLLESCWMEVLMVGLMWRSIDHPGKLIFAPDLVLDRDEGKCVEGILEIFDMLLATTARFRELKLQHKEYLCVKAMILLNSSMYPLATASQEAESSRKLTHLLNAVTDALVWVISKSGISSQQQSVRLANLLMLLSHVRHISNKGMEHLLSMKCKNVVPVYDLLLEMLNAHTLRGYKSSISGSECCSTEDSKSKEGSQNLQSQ
Sequence of Estrogen receptor (Mus musculus) (P19785 whole entry, looked up): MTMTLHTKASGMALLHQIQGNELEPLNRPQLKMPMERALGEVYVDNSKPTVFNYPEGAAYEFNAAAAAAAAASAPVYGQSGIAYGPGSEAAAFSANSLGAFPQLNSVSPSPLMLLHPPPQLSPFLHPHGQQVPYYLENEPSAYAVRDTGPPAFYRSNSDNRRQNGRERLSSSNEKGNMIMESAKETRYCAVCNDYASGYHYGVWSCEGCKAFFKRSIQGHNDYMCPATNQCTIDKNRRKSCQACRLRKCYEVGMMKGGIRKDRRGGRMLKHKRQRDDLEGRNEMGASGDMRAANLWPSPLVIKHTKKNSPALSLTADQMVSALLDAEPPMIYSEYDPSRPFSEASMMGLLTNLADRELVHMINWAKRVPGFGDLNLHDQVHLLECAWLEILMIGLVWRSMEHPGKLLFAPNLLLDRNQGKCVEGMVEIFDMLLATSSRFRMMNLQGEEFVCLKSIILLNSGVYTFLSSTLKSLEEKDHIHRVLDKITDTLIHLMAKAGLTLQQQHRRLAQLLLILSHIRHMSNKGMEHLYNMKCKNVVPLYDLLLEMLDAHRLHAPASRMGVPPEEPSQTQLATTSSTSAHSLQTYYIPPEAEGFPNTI

ID/g [1]	ID/g [2]	ID/g [3]	ID/g [4]	ID/g [5]	uterus to blood %ID/g ratio (unitless) [6]	ID/g [7]	ID/g [8]	ID/g [9]	ID/g [10]	ID/g [11]	ID/g [12]	ID/g [13]	ID/g [14]	uterus-to-blood ratio of %ID/g [15]	ID/g [16]	ID/g [17]	ID/g [18]	ID/g [19]	RBA [24]	SMILES	further results
0.24%	0.85%	0.8%	0.48%	0.51%	17.08%	10.22%	1.26%	1.02%	0.74%	1.14%	0.37%	42.2%	0.82%	15.19%	50.6%	1.89%	1.95%	1.71%	66.9	C[C@]12CC[C@@H]3c4ccc(O)c(F)c4CC[C@H]3[C@@H]1CC[C@@]2(O)/C=C\I	uterus-to-nontarget tissue uptake ratio [20]: 8.31%; ID/g [21]: 1.96%; uterus to blood ratio [22]: 22.6%; ID/g [23]: 3.49%; ID/g [25]: 7.96%; ID/g [26]: 0.85%; ID/g [27]: 10.44%; ID/g [28]: 0.82%; ID/g [29]: 4.3%; ID/g [30]: 0.71%
–	–	–	–	–	–	–	–	–	–	–	–	–	–	–	–	–	–	–	27.7	CO[C@H]1C[C@@]2(C)[C@@H](CC[C@@]2(O)/C=C/I)[C@@H]2CCc3c(ccc(O)c3F)[C@H]21	–
0.12%	0.49%	0.12%	0.2%	0.31%	4.11%	0.63%	0.61%	0.31%	0.15%	0.53%	0.17%	78%	0.29%	4.49%	114%	0.54%	1.53%	1.28%	12.1	C[C@@H]1Cc2cc(O)c(F)cc2[C@H]2CC[C@@]3(C)[C@@H](CC[C@@]3(O)/C=C/I)[C@H]12	uterus-to-nontarget tissue uptake ratio [20]: 3.3%; ID/g [21]: 1.36%; uterus to blood ratio [22]: 3.69%; ID/g [23]: 2.29%; ID/g [25]: 0.85%; ID/g [26]: 0.28%; ID/g [27]: 1.03%; ID/g [28]: 0.15%; ID/g [29]: 1.5%; ID/g [30]: 0.29%
